Compound activity: PubChem, Broad Institute
Sampled rows, rich in hits. Any-hit rate of the full collection: about 3.1%.
CSC inhib – cancer stem cell viability inhibitors, primary screen, luminescence | inhibition, % at 7.5 µM | AID 2717, 2010 | 300,000 compounds, 1.1% hits | cancer stem cell-like cells viability; in the data active = inhibition above about 75%; inconclusive = no clear call, values can overlap the other calls; tested in HMLE shEcad cells
PolyA inhibitor – polyadenylation inhibitors in yeast reporter cells, primary screen, luminescence, S. cerevisiae | 300,000 compounds, 0.02% hits | activity score, % at 12 µM | S. cerevisiae SKY197-pL101 polyadenylation reporter, beta-gal luminescence; efflux-impaired pdr1/pdr3 knockout yeast; score 100 = 6 SD above DMSO;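 active = lowest replicate activity score at least 50, where 100 means six control SD above control mean; inconclusive = lowest score under 50 but half or more replicates reach 50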;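 note: yeast exposed to compound for 9 h at 30 °C; higher score means more reporter readthrough which indicates perturbed polyadenylation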
HIF activator – HIF pathway transcriptional activators, primary screen, cell-based, U2OS HRE-luciferase, luminescence; U2OS HRE-luciferase reporter; normalized: DMSO 0%, desferrioxamine 100%; AID 1910, 2009; 300,000 compounds, 0.32% hits; activation, % at 7.5 µM (by protocol);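 active = mean activation of at least 10% of the iron chelator positive control signal, with at least half of replicates also reaching 10%; inconclusive = mean and replicate majority disagree about reaching 10%; inactive = mean and most replicates under 10%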
Beta cell apopt – inhibitors of cytokine-induced beta cell apoptosis, primary screen, luminescence; INS-1E cytokine-induced death, ATP luminescence, 48 h; percent of positive-control rescue, neutral wells zero; protection from apoptosis, % (concentration not given with the values); 300,000 compounds, 0.8% hits;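 active = Every replicate reaches about 75%, or at least half do and their mean reaches it too, limit read from the data; inconclusive = At least half of replicates reach the limit but their mean does not; inactive = Under half of replicates reach the limit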;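 note: higher means more ATP so stronger rescue from cytokine killing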
T cruzi repl – inhibitors of intracellular T. cruzi growth, primary screen, luminescence, NIH3T3 host cells | T. cruzi beta-gal in NIH3T3, 90 h | inhibition, % (test concentration not listed) | 300,000 compounds, 1.4% hits | AID 1885, 2009;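 active = mean inhibition across valid replicates above about 55%, limit read from the data; inconclusive = mean below that limit but half or more replicates reach it; inactive = mean below it, under half of replicates reach it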;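 note: signal also drops with host cell toxicity which is not excluded here; higher percent means less beta-gal luminescence so fewer parasites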
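System: mouse NIH/3T3 fibroblasts infected with β-gal-expressing T. cruzi Tulahuen C4 / Input: NIH/3T3 cells, 5,000 per well / Buffer or medium: Low-serum DMEM with 2% FBS / Probe or stimulus: 5000 reporter trypomastigotes per well / Schedule: ≥90 h infection period, 3 h prior cell attachment / Measured by: GalScreen luminescence, 60 min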
Calb FLC – C. albicans growth inhibition with fluconazole, primary screen, CaCi-2 strain, Alamar Blue fluorescence; growth inhibition, % (test concentration not listed); C. albicans CaCi-2 (fluconazole-resistant clinical isolate) + fluconazole, 48 h; 300,000 compounds, 0.57% hits; AID 1979, 2009;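 active = growth inhibition above about 58% in most replicates, limit read from the data, passing the limit was not always enough; inconclusive = exactly half the replicates above a set limit; inactive = most replicates below a set limit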;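 note: all wells also contain fluconazole at 8 µg/ml as a sub-toxic cotreatment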
Hits are given with their value; . = inactive; ? = inconclusive; / = no result given; + = active, no number.

SMILES | CSC inhib | PolyA inhibitor | HIF activator | Beta cell apopt | T cruzi repl | Calb FLC
COCCN(CC(=O)NC1CCCCC1)C(=O)/C=C/C(=O)c1ccc(OC)cc1O | / | . | . | / | . | .
CCCCCC(=O)Nc1cccc(C2=NOC3(C2)C[C@@H](C(N)=O)N(C(=O)c2ccc(Cl)cc2)C3)c1 (stereo partly drawn) | . | . | . | . | 60.1 | .
Cc1cc(C(=O)NC2CCCc3c2cnn3-c2ccc(C)c(C)c2)n(C)n1 (stereo not drawn) | . | . | . | 110.2 | . | .
CC(NC(=O)Cn1ncc(Cl)c(Cl)c1=O)C12CC3CC(CC(C3)C1)C2 (stereo not drawn) | 116 | . | . | . | . | .
COc1ccccc1NC(=O)COc1ccc(C(=O)NC2CCCc3ccccc32)cc1OC (stereo not drawn) | . | . | . | . | . | .
CSCCC(NS(=O)(=O)c1ccccc1F)C(=O)NCc1ccncc1 (stereo not drawn) | . | . | . | / | . | .
O=C(C1CCC(C(=O)N2CCc3ccccc32)CC1)N1CCc2ccccc21 (stereo not drawn) | . | . | . | / | . | .
Cc1ccc(N=c2c([N+](=O)[O-])nn(-c3ccc(Cl)cc3)n2O)cc1C | . | . | . | . | 59 | .
COc1ccc(CN(C)S(=O)(=O)c2nnc(NC(=O)c3cccc(C)c3)s2)cc1OC | . | . | . | . | . | .
O=C(c1cc(-c2ccc(O)cc2)on1)N1CCN(c2ccc(F)cc2)CC1 | 111 | . | . | . | . | .
COc1ccc(C(=O)Nc2ccc(NC(=O)c3ccccn3)cn2)cc1 | / | . | . | / | . | .
CC(C)CCOP(=O)(c1ccc(N(C)C)cc1)C(Nc1ccccc1)c1ccc(N(C)C)cc1 (stereo not drawn) | . | . | / | . | / | .
COc1ccc(CN(C)C(=O)c2ccc(NS(=O)(=O)c3ccc(F)cc3)cc2)c(OC)c1OC | . | . | . | 95 | . | .
CC1=CC(C)(C)N(S(=O)(=O)c2ccc(F)cc2)c2ccc(C)cc21 | 87.2 | . | . | . | . | ?
COc1ccc(C(=O)N/N=C/c2cccc3cccnc23)cc1 | . | . | 12.4 | . | . | ?
COc1ccc(-c2nc3ncccn3c2Nc2ccccc2)cc1 | . | . | . | . | . | .
COc1ccccc1/C=C/C(=O)N1CCN(S(=O)(=O)c2cc(C)ccc2C)CC1 | . | / | / | . | / | /
CN(C)CCN(C(=O)c1ccc(S(=O)(=O)N(C)c2ccccc2)cc1)c1nc2cc3c(cc2s1)OCO3 | . | . | . | . | 57.1 | .
CCOC(=O)CSc1n[nH]c(NC(=O)NC(C)C)n1 | . | . | . | . | . | .
O=C(C1CCCN(Cc2cccc(Cl)c2)C1)N1CCCCC1 (stereo not drawn) | . | . | . | . | 66 | .
COc1ccc(N2CCN(C(=S)NC(C)c3ccccc3)CC2)cc1 (stereo not drawn) | . | . | . | . | . | .
O=C1C=C(NCc2ccccc2)c2ccccc2C1=O | / | . | . | / | . | 99
COc1ccc(Nc2nnc(-c3ccc(O)cc3)c3ccccc23)cc1 | . | . | . | . | 57.1 | .
Cn1nc(C(F)(F)F)cc1C(=O)NC1CCCCCC1 | . | . | 236.6 | . | . | .
O=C(Nc1ccccc1)Nc1cc(OCC(F)(F)F)cc(OCC(F)(F)F)c1 | / | . | . | / | 87 | .
SMILES | CSC inhib | PolyA inhibitor | HIF activator | Beta cell apopt | T cruzi repl | Calb FLC
COc1ccc(-n2c(C)cc(C(=O)CCl)c2C)cc1 | 94.9 | . | 15.9 | . | . | .
COc1ccc(S(=O)(=O)/N=C2\C=C(Nc3ccc(O)cc3)C(=O)c3ccccc32)cc1 | / | . | . | 111 | 67 | .
CCCn1c(=O)[nH]c(=O)c2c1nc(-c1cc([N+](=O)[O-])ccc1Cl)n2CCOC | . | . | . | / | . | .
COc1cccc2sc(=NC(=O)CS(=O)(=O)c3ccc(Cl)cc3)n(C)c12 | . | . | . | / | 60 | 99
CCOc1ccc(CN2CCN(Cc3cc4c(cc3Cl)OCO4)CC2CCO)cc1 (stereo not drawn) | . | . | . | . | . | .
O=C(c1ccc(OC2CCN(CCc3ccccc3)CC2)cc1)N1CCCC(CCCO)C1 (stereo not drawn) | . | . | 43.8 | . | . | .
Cc1ccc(-n2c(SCC(N)=O)nc3c(oc4ccccc43)c2=O)cc1 | . | . | . | . | . | .
CCCOc1cc(N)ccc1C(=O)OCCN(CC)CC | . | / | / | / | / | /
O=C(Nc1ccc(C(F)(F)F)cc1)C1CCN(S(=O)(=O)c2ccc(N3CCCC3=O)cc2)CC1 | . | . | . | 101 | . | .
Cc1onc(-c2ccccc2)c1C(=O)OCC(=O)NC(C)c1ccc(Cl)cc1 (stereo not drawn) | . | / | / | . | / | /
NC1=NC[C@@H](CC2CCCCC2)N1CCc1cc(C(F)(F)F)cc(C(F)(F)F)c1 | 139.1 | / | / | 108.9 | / | /
C#CCn1c(O)c(N=NC(=O)CNC(=O)c2cccnc2)c2ccccc21 | . | . | . | . | . | /
COc1cccc(N(C(=O)CCl)C(C(=O)NCCc2ccccc2)c2cccs2)c1 (stereo not drawn) | . | . | . | . | . | .
Cc1ccccc1OCc1nc2ccccc2c(=O)n1/N=C/c1c[nH]c2ccccc12 | . | . | . | . | . | .
Cc1ccccc1-c1nc(CN2CCCC(C(=O)NCCCN3CCOCC3)C2)c(C)o1 (stereo not drawn) | . | . | . | . | 66.5 | ?
CN(CCc1ccccn1)C1CCCN(S(=O)(=O)c2ccc(F)c(Cl)c2)C1 (stereo not drawn) | . | . | . | . | 72 | .
CCCCC(=O)NC(c1ccc(N(CC)CC)cc1)c1ccc2cccnc2c1O (stereo not drawn) | + | . | 97 | 89 | 68 | 121
Cc1ccc(S(=O)(=O)N2CCN(C(=O)CSCc3ccc(C(C)C)cc3)CC2)cc1 | . | / | / | . | / | /
COc1cc(/C=N/NC(=O)Cn2nnc3ccccc32)ccc1O | . | . | . | . | . | .
O=C(Nc1cccc(S(=O)(=O)c2cccc(NC(=O)c3ccco3)c2)c1)c1ccco1 | . | ? | . | . | 55 | .
COc1ccc(-n2c(-c3ccccc3)c[n+]3c2CCC3)cc1 | . | . | . | . | . | .
CCOc1ccc(C(=O)c2cc([N+](=O)[O-])ccc2N2CCOCC2)cc1 | . | . | . | 79 | . | .
O=C(Nc1ccncc1Cl)c1ccncc1 | . | . | . | . | . | .
O=C(CC(c1ccccc1)c1ccccc1O)NCc1ccccc1Cl (stereo not drawn) | . | . | . | . | . | .
CCC(C)NC(=O)Nc1ccc(Br)cc1 (stereo not drawn) | . | . | . | . | . | .
Cc1ccc(NC2=CC(=O)C(=O)c3ccccc32)c(C)c1 | / | / | / | 101 | / | /
COc1ccc(/C=C2/C(=O)N(c3nc4ccccc4s3)N=C2CSc2ccc(Cl)cc2)cc1 | 92 | . | . | . | . | .
